Compound activity from PubChem BioAssay.
HNF4A DNA FP: change in binding of human HNF4 alpha to DNA | P41235 | HNF4a-FITC DNA binding, fluorescence polarization, 1 h | activity change, % at 10 µM | 360,000 tested, 0.3% active | AID 1224865; in the data active = activity change above about 30%, passing the limit was not always enough
Target sequence (P41235 whole entry, looked up): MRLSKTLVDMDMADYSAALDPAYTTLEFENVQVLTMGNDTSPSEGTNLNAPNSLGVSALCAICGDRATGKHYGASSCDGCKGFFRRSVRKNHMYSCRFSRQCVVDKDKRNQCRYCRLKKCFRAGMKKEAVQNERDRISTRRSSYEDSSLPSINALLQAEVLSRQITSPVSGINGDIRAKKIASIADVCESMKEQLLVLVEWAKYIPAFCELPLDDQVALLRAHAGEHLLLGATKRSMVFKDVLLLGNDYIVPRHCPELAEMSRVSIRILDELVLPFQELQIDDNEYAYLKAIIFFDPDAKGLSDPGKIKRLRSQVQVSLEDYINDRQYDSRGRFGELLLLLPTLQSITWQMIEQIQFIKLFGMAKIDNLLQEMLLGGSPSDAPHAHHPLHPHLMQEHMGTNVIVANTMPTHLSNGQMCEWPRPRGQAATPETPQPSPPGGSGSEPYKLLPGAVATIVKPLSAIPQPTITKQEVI
IDE cell inh: cellular human IDE inhibition; 320,000 tested, 0.41% active; inhibition, % at 5.59 µM; AID 434962; HEK cells, FAbetaB cleavage, fluorescence polarization; P14735;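 active = percent inhibition above the average of all tested compounds plus 3 SD, set per screening campaign, cut at about 16% in these data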;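 note: IDE supplied by intact live HEK cells; FP after avidin binding of uncleaved biotin substrate so inhibition keeps polarization high; 0% = DMSO wells and 100% = 60 µM reference IDE inhibitor Ii1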
IDE act: activators of human insulin-degrading enzyme in cells. activation, % at 5.96 µM. P14735. HEK cells, FAbeta-B cleavage, fluorescence polarization; 0% vehicle, 100% cell-free pure enzyme wells. 340,000 tested, 0.073% active;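 active = activation above the mean of all tested compounds plus 3 SD, set per screening campaign, cut at about 17% in these data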
Tb MetRS inh: Trypanosoma brucei MetRS inhibition; purified T. brucei MetRS, ATP depletion, Kinase-Glo luminescence; 360,000 tested, 0.4% active; inhibition, % at 11.9 µM;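 active = inhibition above a per-plate cutoff of the control wells' mean inhibition plus 3 SD, cut at about 5.5% in these data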;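 note: 0% = DMSO wells median and 100% = median of wells with control inhibitor compound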
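Material: T. brucei methionyl-tRNA synthetase, purified; reagent: substrates ATP, L-methionine and bulk Escherichia coli tRNA; dosing: 11.9 µM single point; timing: 15 min plus 2 h at 25 °C; detection: luminescence of leftover ATP; evaluation: % inhibition; control set: DMSO-only wells as low control; replicates: singlicate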
TPT1 inh: C. albicans TPT1 enzyme inhibition; recombinant caTPT1, FP RNA substrate dephosphorylation; inhibition, % at 5 µM; 300,000 tested, 0.81% active; AID 1962;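 active = inhibition above the mean of all tested compounds plus 3 SD, set per screening campaign, cut at about 24% in these data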;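 note: plate controls were DMSO alone for no effect and ferristatin control at 100 nM for full effect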
CSN deneddyl inh: CSN deneddylation inhibition | 360,000 tested, 0.38% active | Q92905 | AID 651999 | inhibition, % at 12.5 µM | Purified CSN, SCF-Nedd8-OG deneddylation, fluorescence polarization;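 active = pattern-corrected inhibition above about 35%, with an unprinted fluorescence ratio check between 0.5 and 1.5, limit read from the data, passing the limit was not always enough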;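 note: 0% = enzyme with substrate and 100% = substrate without enzyme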
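Detection – fluorescence polarization · System – HEK293T-derived human Csn5 enzyme · Controls – substrate-only high control, full reaction low control · Timing – 90 min, room temperature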
TPT1 inh confirm: confirmation of Candida albicans TPT1 inhibitors | shares compounds with TPT1 inh | recombinant caTPT1, fluorescence polarization, RNase T1 coupled | inhibition, % at 5 µM | 2,400 tested, 74% active | AID 2149;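 active = inhibition above the primary screen limit, the mean inhibition of all tested compounds plus 3 SD, cut at about 25% in these data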
RNase T1 inh: blocks Aspergillus oryzae RNase T1, a TPT1 counter-screen; shares compounds with TPT1 inh; RNase T1 cleavage, fluorescence polarization, 1536-well; inhibition, % at 5 µM; 2,400 tested, 83% active;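 active = inhibition above the solvent-only control well mean plus 3 SD, limit set per screening run, cut at about 23% in these data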;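 note: plate controls were DMSO wells with enzyme for no effect and wells without RNase T1 for full effect; inhibitors block cleavage so intact labeled substrate keeps polarization high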
IDE cell inh cf: cellular human IDE inhibition, confirmation | inhibition, % at 5.59 µM | shares compounds with IDE cell inh | AID 435028 | 1,200 tested, 51% active | HEK cells, FAbetaB cleavage, fluorescence polarization;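 active = mean inhibition across triplicate wells above the cutoff set by the earlier primary insulin-degrading enzyme screen, cut at about 16% in these data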;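 note: 0% = DMSO wells and 100% = 60 µM reference IDE inhibitor Ii1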
HEK cytotox: HEK cell cytotoxicity, counter-screen for IDE inhibitors; HEK293 cytotoxicity, ATP luminescence; shares compounds with IDE cell inh; AID 449730; inhibition, % at 5.59 µM; 1,200 tested, 28% active; in the data active = inhibition above about 22%;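 note: 0% = vehicle wells and 100% = reference cytotoxic drug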
An asterisk follows results filed as active; nt = no result given. Only some compounds are listed: those with a hit (about 1.7% of all), similar ones and a draw of the others.

SMILES	HNF4A DNA FP	IDE cell inh	IDE act	Tb MetRS inh	TPT1 inh	CSN deneddyl inh	TPT1 inh confirm	RNase T1 inh	IDE cell inh cf	HEK cytotox
CC(=O)Nc1ccc(NC(=O)C(C)Oc2ccc(Cl)cc2Cl)cc1 (stereo not given)	4	-1	6	-1	0	-2	nt	nt	nt	nt
COc1ccc(/C=C2\SC(=S)N(CCC(=O)N3CCCCC3)C2=O)cc1	0	6	-1	-1	-3	1	nt	nt	nt	nt
CCOc1ccc(CCN2C(=S)N([C@@H](Cc3ccc(O)cc3)CN3CCC[C@@H]3CN3C(=S)NC[C@@H]3CC(C)C)C[C@@H]2Cc2ccc(O)cc2)cc1	-3	nt	nt	-1	nt	2	nt	nt	nt	nt
O=P(C(=S)Nc1ccccc1Cl)(c1ccccc1)c1ccccc1	2	nt	nt	0	nt	1	nt	nt	nt	nt
COc1cc(/C=C2/SC(=S)N(c3c(C)n(C)n(-c4ccccc4)c3=O)C2=O)ccc1O	25	18*	-34	0	29*	31	29*	42*	46*	11
CN1CCc2c(sc(NC(=O)c3ccc(S(=O)(=O)N4CCCCCC4)cc3)c2C(N)=O)C1	37	25*	-18	0	119*	22	126*	125*	4	19
O=C(C1=NN(c2ccccc2)C2C(=O)N(c3ccccc3Cl)C(=O)C12)c1ccccc1 (stereo not given)	10	24*	-21	0	31*	4	32*	46*	29*	11
CCN(CC)c1ccc(/C=C(\C#N)C(N)=S)cc1	103	22*	-101	3	104*	-76	-3	10	13	11
C#CCOCCOCCOCCNc1nc(N2CCN(C(=O)[C@H](CCCCN)n3cc(CN)nn3)CC2)nc(N2CCN(C(=O)[C@H](CCC(=O)O)n3cc([C@@H](N)CCSC)nn3)CC2)n1	4	3	4	0	nt	0	nt	nt	nt	nt
CC(C)(C)NC(=O)c1ccccc1NC(=O)C1CC(=O)N(C2CCCCC2)C1 (stereo not given)	-1	1	1	-1	-7	2	nt	nt	nt	nt
COc1cc(/C=C2\SC(=Nc3ccccc3)NC2=O)cc(Cl)c1O	123	134*	-112	0	105*	150	114*	110*	150*	28*
Cc1cccnc1NC(=O)NC(=O)c1ccc(C(C)(C)C)s1	-2	-1	10	-1	3	4	nt	nt	nt	nt
COc1ccc(C(=O)/C=C/c2ccc(N(C)C)cc2)c(OC)c1	125	82*	-34	-1	101*	90	103*	102*	26*	47*
CCOc1ccc(CNS(=O)(=O)c2cc(-c3cc(C)no3)ccc2OC)cc1OC	1	-8	2	0	2	-2	nt	nt	nt	nt
CCOC(=O)/C(=C\C=C1/Sc2ccccc2N1CC)C(C)=O	180	123*	-103	0	186*	77	196*	176*	156*	23*
O=C(CCC(=O)Nc1ccc(Br)cc1)N/N=C/c1ccccc1O	2	5	4	1	-3	2	nt	nt	nt	nt
Cc1nc2c(-c3ccc(F)cc3)c(C)nn2c(C)c1CCC(=O)Nc1ccccc1F	-4	4	2	0	-4	3	nt	nt	nt	nt
O=C(/C=C/c1ccc(N2CCC(c3ccccc3)=N2)cc1)c1ccccc1	nt	112*	nt	nt	115*	nt	119*	114*	63*	15
CCOC(=O)/C(=C/C=C1\Sc2ccccc2N1CC)C(C)=O	176	101*	-146	-1	174*	133	189*	170*	143*	20
CCOc1ccc(CN(C)CC(=O)Nc2ccc([N+](=O)[O-])cc2Cl)cc1	2	0	4	0	2	-7	nt	nt	nt	nt
